Assay results collected from several papers.
Protocols differ between the studies behind these lines.
Matrix: plasma

Compound | test system | setting | Cmax
Cc1c(-c2ccccc2)cccc1N1C(=O)c2cc(CN[C@H](C(=O)O)C(C)O)c(OCc3cccc(C#N)c3)cc2C1=O (stereo partly shown) | Sprague-Dawley rat | intravenous, 5 mg/kg | 4350 ng/mL
Cl.Clc1ccc2c(c1)nc(N1CCNCC1)n2Cc1ccccc1 | rat | oral, 5 mg/kg | 800 nM
COCc1nn(Cc2ccc(Cn3ccccc3=O)cc2)cc1C(=O)NCc1nccc(OC)c1C | male Sprague-Dawley rat | oral, 10 mg/kg | 1020 ng/mL
CCc1cc(C(=O)NC)c2nccc(N3CCc4c(cc(Cn5ccnc5)cc4-c4cn(C)nc4C(F)(F)F)C3=O)c2c1 | male Sprague-Dawley rat | oral, 50 mg/kg, single dose | 6170 ng/mL
N#Cc1ccc(Nc2nc(N)cc(Oc3c(F)cc(-c4ccc(C#N)cc4)cc3F)n2)cc1 | Sprague-Dawley rat | oral, 5 mg/kg | 15.4 ng/mL
Cc1noc(-c2cc3cc(-c4nc(C(=O)NCc5ccncc5)[nH]c4C)ccc3[nH]2)n1 | Sprague-Dawley rat | oral, 10 mg/kg, suspension | 2200 nM
CNC(=O)c1c(C)oc2cc(Oc3ncnc4cc(OC)c(OC)cc34)ccc12 | Sprague-Dawley rat | oral, 1 mg/kg, single dose | 712 ng/mL
COCc1nn(Cc2ccc(Cn3ccccc3=O)cc2)cc1C(=O)NCc1c(C#N)ccc(OC)c1F | male Sprague-Dawley rat | oral, 10 mg/kg | 360 ng/mL
COc1cc2c3c(n(CCCN4CCOCC4)c(=O)c2cc1OC)-c1cc2c(cc1C3=O)OCO2 | female Fischer 344 rat | intravenous, 12 mg/m², single dose | 301 ng/mL
COc1ccc2c(Cc3ccccc3F)c3n(c(=O)c2c1OC)CCc1cc2c(cc1-3)OCO2 | rat | oral, 5 mg/kg | 310 ng/mL
C=CC(=O)N1CC2CC(n3nc(-c4ccc(C(=O)Nc5ccccn5)cc4)c4c(N)ncnc43)CC2C1 (stereo not shown) | male Wistar rat | oral, 100 mg/kg | 2880 ng/mL
COc1nc(-c2cc(C)c(N[C@@H](C)c3cc(F)cc(F)c3)nn2)ccc1-n1cnc(C)c1 | male Sprague-Dawley rat | intravenous, 1 mg/kg, single dose | 3570 ng/mL
CCc1nc(C(N)=O)c(Nc2ccc(N3CCC(N4CCN(C)CC4)CC3)c(OC)c2)nc1NC1CCOCC1 | male Sprague-Dawley rat | oral, 10 mg/kg | 341 ng/mL
COc1ccc2c(=O)n(C)c(-c3ccccc3)nc2c1 | male Sprague-Dawley rat | intravenous, 2 mg/kg | 2130 ng/mL
O=C(Nc1cc(F)c(F)c(F)c1)c1ccc(F)c(S(=O)(=O)NCc2cccc(B(O)O)c2)c1 | male Sprague-Dawley rat | oral, 20 mg/kg | 46.3 ng/mL
COc1ccnc(CNC(=O)c2cn(Cc3ccc(Cn4ccccc4=O)cc3)nc2C(F)(F)F)c1F | male Sprague-Dawley rat | oral, 10 mg/kg | 2490 ng/mL
N#Cc1[nH]nnc1-c1csc(-c2ccc(Cl)cc2)n1 | male Sprague-Dawley rat | oral, 10 mg/kg | 5230 ng/mL
CCOC(=O)[C@@]12C[C@@H]1[C@@H](n1ccc3c(NC)nc(C#Cc4ccc(Cl)s4)nc31)[C@H](O)[C@@H]2O | male Sprague-Dawley rat | oral, 10 mg/kg | 192 ng/mL
N#Cc1[nH]nnc1-c1cc(Cl)cc(/C=C/c2cccc(C(F)(F)F)c2)c1 | male Sprague-Dawley rat | oral, 10 mg/kg | 2670 ng/mL
CC[C@H](C)[C@H](NC(=O)[C@H](Cc1ccccc1)NC(=O)[C@H](CCC(=O)O)NC(=O)[C@H](CCCNC(=N)N)NC(=O)[C@H](C)NC(=O)[C@H](C)NC(=O)[C@H](CCC(N)=O)NC(=O)[C@H](CCC(=O)O)NC(=O)[C@H](CCC(=O)O)NC(=O)[C@H](CC(C)C)NC(=O)[C@H](Cc1ccc(O)cc1)NC(=O)[C@H](CO)NC(=O)[C@H](CO)NC(=O)[C@@H](NC(=O)[C@H](CC(=O)O)NC(=O)[C@H](CO)NC(=O)[C@@H](NC(=O)[C@H](Cc1ccccc1)NC(=O)[C@@H](NC(=O)CNC(=O)[C@H](CCC(=O)O)NC(=O)[C@H](C)NC(=O)CCc1c[nH]cn1)[C@@H](C)O)[C@@H](C)O)C(C)C)C(=O)N[C@@H](C)C(=O)N[C@@H](Cc1c[nH]c2ccccc12)C(=O)N[C@@H](CC(C)C)C(=O)N[C@H](C(=O)N[C@@H](CCCNC(=N)N)C(=O)NCC(=O)N[C@@H](CCCNC(=N)N)C(=O)N[C@@H](CCCCNC(=O)COCCOCCNC(=O)COCCOCCNC(=O)CC[C@H](NC(=O)CCCCCCCCCCCCCCCCC(=O)O)C(=O)O)C(=O)O)C(C)C | rat | subcutaneous, 20 nmol/kg | 64.2 nM
CNCc1cc(-c2ccccc2F)n(S(=O)(=O)c2cccnc2)c1 | Sprague-Dawley rat | oral, 10 mg/kg | 245 ng/mL
COc1cc(/C=C/C(=O)CC(=O)/C=C/c2ccc(O)c(OC)c2)ccc1O | male Sprague-Dawley rat | oral, 100 mg/kg | 5.99 ng/mL
